Marks after values point to notes of the source that are not given here.
Tests used:
Assay type in all cases: in vivo, human
[1] = Pharmacokinetics of elobixibat; conditions: for C1max / t1(1/2) / C8max / t8(1/2) / C14max / t14(1/2): geometric mean (CV)
Summary of the method: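 Once-daily oral dosing before breakfast for 14 days. Plasma was drawn predose and at 0.5–12 h on Days –1, 1, 8 and 14, plus intermittent days to Day 21. Measured by LC–MS/MS (LLOQ 10.0 pg ml–1). Noncompartmental Cmax and AUC(0–t) on log-transformed values. Accumulation ratios were Day 8/Day 1 and Day 14/Day 1. Sex effect was expressed as back-transformed male/female LSM ratio.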

[2] = tested on: QTcF intervals; assay: ECG QTcF evaluation; conditions: S-test and M-test, 2.5-20 mg
Summary of the method: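 12-lead surface ECG in both single- and 14-day dosing tests. QT was Fridericia-corrected by experienced central-laboratory readers. ΔQTcF from baseline was calculated at each time point, and ΔΔQTcF versus placebo was estimated with 90% CI. Categorical counts: absolute QTcF >450, >480 and >500 ms; ΔQTcF >30 and >60 ms.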

[3] = tested on: patients with chronic constipation; assay: Adverse events, M-test
Summary of the method: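 Patients randomized 5:1 to test compound (2.5, 5, 10, 15 or 20 mg) or placebo. Oral tablet once daily before breakfast for 14 consecutive days, inpatient Day –2 to Day 21. AE type, severity and incidence were recorded with physical exams, vital signs, 12-lead ECG and laboratory tests. Proportions of patients with AEs were tabulated, and dose-dependency was tested by Cochran–Armitage trend test.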

[4] = tested on: plasma 7α‐hydroxy‐4‐cholesten‐3‐one (C4); assay: Plasma C4 level, M-test; conditions: Day 8 and Day 14; P < 0.001 except 2.5 mg day^–1
[5] = tested on: serum low‐density lipoprotein cholesterol (LDL‐C); assay: Serum LDL-C level, M-test; conditions: Day 8 and Day 14; P < 0.001 except 2.5 mg day^–1
[6] = tested on: serum high‐density lipoprotein cholesterol (HDL‐C); assay: Serum HDL-C level, M-test
[7] = Day 1, 2.5 mg once daily before breakfast
[8] = Day 1, 5 mg once daily before breakfast
[9] = Day 1, 10 mg once daily before breakfast
[10] = Day 1, 15 mg once daily before breakfast
[11] = Day 1, 20 mg once daily before breakfast
[12] = Day 8, 2.5 mg once daily before breakfast
[13] = Day 8, 5 mg once daily before breakfast
[14] = Day 8, 10 mg once daily before breakfast
[15] = Day 8, 15 mg once daily before breakfast
[16] = Day 8, 20 mg once daily before breakfast
[17] = Day 14, 2.5 mg once daily before breakfast
[18] = Day 14, 5 mg once daily before breakfast
[19] = Day 14, 10 mg once daily before breakfast
[20] = Day 14, 15 mg once daily before breakfast
[21] = Day 14, 20 mg once daily before breakfast
[22] = M-test Day 8, linear mixed effect model
[23] = M-test Day 14, linear mixed effect model
[24] = 2.5 mg once daily 14 days (group n=10)
[25] = 5 mg once daily 14 days (group n=10)
[26] = 10 mg once daily 14 days (group n=9)
[27] = 15 mg once daily 14 days (group n=10)
[28] = 20 mg once daily 14 days (group n=10)

## CCCCC1(CCCC)CN(c2ccccc2)c2cc(SC)c(OCC(=O)N[C@@H](C(=O)NCC(=O)O)c3ccccc3)cc2S(=O)(=O)C1 [elobixibat]
[1]; 5 and 15 mg day^–1 dosages (Discussion)
  drug accumulation on multiple administration: slight accumulation
[1]; [7]
  C1max: 98.69 (56.9) pg ml^–1
  t1(1/2): 1.89 (40.9) ^a h
[1]; [8]
  C1max: 164.83 (54.7) pg ml^–1
  t1(1/2): 2.41 (32.7) h
[1]; [9]
  C1max: 284.67 (39.6) ^a pg ml^–1
  t1(1/2): 2.69 (30.7) ^a h
[1]; [10]
  C1max: 468.71 (63.7) pg ml^–1
  t1(1/2): 3.28 (75.7) h
[1]; [11]
  C1max: 932.04 (76.3) pg ml^–1
  t1(1/2): 3.14 (62.4) h
[1]; [12]
  C8max: 99.39 (63.6) pg ml^–1
  t8(1/2): 2.42 (31.2) h
[1]; [13]
  C8max: 139.45 (50.7) pg ml^–1
  t8(1/2): 3.29 (68.9) h
[1]; [14]
  C8max: 283.84 (17.9) pg ml^–1
  t8(1/2): 4.96 (64.1) h
[1]; [15]
  C8max: 388.55 (82.0) pg ml^–1
  t8(1/2): 4.62 (58.2) h
[1]; [16]
  C8max: 581.32 (53.6) pg ml^–1
  t8(1/2): 5.16 (45.2) h
[1]; [17]
  C14max: 82.66 (50.4) pg ml^–1
  t14(1/2): 2.34 (50.8) ^a h
[1]; [18]
  C14max: 165.57 (35.0) pg ml^–1
  t14(1/2): 3.73 (61.0) h
[1]; [19]
  C14max: 236.11 (34.4) pg ml^–1
  t14(1/2): 6.19 (146.0) h
[1]; [20]
  C14max: 383.19 (73.5) pg ml^–1
  t14(1/2): 5.68 (74.9) h
[1]; [21]
  C14max: 953.18 (53.6) pg ml^–1
  t14(1/2): 7.23 (37.5) h
[1]; [22]
  AUC8(0–t), back transformed LSM ratio male/female: 0.9947
  C8max, back transformed LSM ratio male/female: 0.8416
[1]; [23]
  AUC14(0–t), back transformed LSM ratio male/female: 0.9863
  C14max, back transformed LSM ratio male/female: 0.9675
[1]; all dosage groups, 90% CIs of Rac included 1.000
  drug accumulation from Cmax (Rac): No drug accumulation
[1]; multiple administration once daily
  time to steady state of plasma concentration: ≤ 8 days
[2]
  QTcF prolongation (>450 ms), categorical analysis: no QTcF prolongation
[3]; [24]
  AEs associated with gastrointestinal disorders, % of patients: (80.0) %
  AEs associated with gastrointestinal disorders, n of patients: 8
  Any AEs, % of patients: (80.0) %
  Any AEs, n of patients: 8
  abdominal distention, % of patients: (30.0) %
  abdominal distention, n of patients: 3
  abdominal pain lower, % of patients: (40.0) %
  abdominal pain lower, n of patients: 4
  abdominal pain upper, n of patients: 0
  diarrhoea, % of patients: (10.0) %
  diarrhoea, n of patients: 1
[3]; [25]
  AEs associated with gastrointestinal disorders, % of patients: (80.0) %
  AEs associated with gastrointestinal disorders, n of patients: 8
  Any AEs, % of patients: (90.0) %
  Any AEs, n of patients: 9
  abdominal distention, % of patients: (30.0) %
  abdominal distention, n of patients: 3
  abdominal pain lower, % of patients: (30.0) %
  abdominal pain lower, n of patients: 3
  abdominal pain upper, % of patients: (20.0) %
  abdominal pain upper, n of patients: 2
  diarrhoea, % of patients: (40.0) %
  diarrhoea, n of patients: 4
[3]; [26]
  AEs associated with gastrointestinal disorders, % of patients: (77.8) %
  AEs associated with gastrointestinal disorders, n of patients: 7
  Any AEs, % of patients: (100.0) %
  Any AEs, n of patients: 9
  abdominal distention, % of patients: (22.2) %
  abdominal distention, n of patients: 2
  abdominal pain lower, % of patients: (33.3) %
  abdominal pain lower, n of patients: 3
  abdominal pain upper, % of patients: (22.2) %
  abdominal pain upper, n of patients: 2
  diarrhoea, % of patients: (44.4) %
  diarrhoea, n of patients: 4
[3]; [27]
  AEs associated with gastrointestinal disorders, % of patients: (70.0) %
  AEs associated with gastrointestinal disorders, n of patients: 7
  Any AEs, % of patients: (90.0) %
  Any AEs, n of patients: 9
  abdominal distention, % of patients: (40.0) %
  abdominal distention, n of patients: 4
  abdominal pain lower, % of patients: (40.0) %
  abdominal pain lower, n of patients: 4
  abdominal pain upper, n of patients: 0
  diarrhoea, % of patients: (40.0) %
  diarrhoea, n of patients: 4
[3]; [28]
  AEs associated with gastrointestinal disorders, % of patients: (90.0) %
  AEs associated with gastrointestinal disorders, n of patients: 9
  Any AEs, % of patients: (90.0) %
  Any AEs, n of patients: 9
  abdominal distention, % of patients: (60.0) %
  abdominal distention, n of patients: 6
  abdominal pain lower, % of patients: (50.0) %
  abdominal pain lower, n of patients: 5
  abdominal pain upper, % of patients: (20.0) %
  abdominal pain upper, n of patients: 2
  diarrhoea, % of patients: (80.0) %
  diarrhoea, n of patients: 8
[3]; once‐daily administration, female and male patients
  safety and tolerability: safe and tolerated up to 20 mg
[4]
  C4 AUEC relative to placebo (ANCOVA): significantly greater
[5]
  LDL‐C AUEC compared to placebo (ANCOVA): significantly greater reductions
[6]
  HDL‐C levels, trend: no clear trend

Reference: PMC6138487 (British Journal of Clinical Pharmacology, 2018)
